Results on three molecules are retold here after ChEMBL document CHEMBL4425103, “Diving into the Water: Inducible Binding Conformations for BRD4, TAF1(2), BRD9, and CECR2 Bromodomains” (J Med Chem, 2016).

Usually IC50 stands for the concentration needed to halve the response being measured.

Assay [1] concerns the target T1, Bromodomain-containing protein 4 (Homo sapiens, UniProt O60885). Description: Inhibition of recombinant His-tagged BRD4 bromodomain1 (unknown origin) using biotinylated ligand incubated for 10 mins by TR-FRET assay. On the technique in general: In TR-FRET formats the signal depends on donor and acceptor labels being close together.
For assay [2], the target named is T1, Bromodomain-containing protein 4. Description: Inhibition of recombinant His-tagged BRD4 bromodomain2 (unknown origin) using biotinylated ligand incubated for 10 mins by TR-FRET assay.
A further assay concerns the target CREB-binding protein (Homo sapiens, UniProt Q92793). Description: Displacement of biotinylated JQ1 analog from recombinant His-tagged CBP (unknown origin) incubated for 10 mins by TR-FRET assay.
The target of the next assay is T2, Peregrin (Homo sapiens, UniProt P55201).
T2 sequence (P55201 whole entry): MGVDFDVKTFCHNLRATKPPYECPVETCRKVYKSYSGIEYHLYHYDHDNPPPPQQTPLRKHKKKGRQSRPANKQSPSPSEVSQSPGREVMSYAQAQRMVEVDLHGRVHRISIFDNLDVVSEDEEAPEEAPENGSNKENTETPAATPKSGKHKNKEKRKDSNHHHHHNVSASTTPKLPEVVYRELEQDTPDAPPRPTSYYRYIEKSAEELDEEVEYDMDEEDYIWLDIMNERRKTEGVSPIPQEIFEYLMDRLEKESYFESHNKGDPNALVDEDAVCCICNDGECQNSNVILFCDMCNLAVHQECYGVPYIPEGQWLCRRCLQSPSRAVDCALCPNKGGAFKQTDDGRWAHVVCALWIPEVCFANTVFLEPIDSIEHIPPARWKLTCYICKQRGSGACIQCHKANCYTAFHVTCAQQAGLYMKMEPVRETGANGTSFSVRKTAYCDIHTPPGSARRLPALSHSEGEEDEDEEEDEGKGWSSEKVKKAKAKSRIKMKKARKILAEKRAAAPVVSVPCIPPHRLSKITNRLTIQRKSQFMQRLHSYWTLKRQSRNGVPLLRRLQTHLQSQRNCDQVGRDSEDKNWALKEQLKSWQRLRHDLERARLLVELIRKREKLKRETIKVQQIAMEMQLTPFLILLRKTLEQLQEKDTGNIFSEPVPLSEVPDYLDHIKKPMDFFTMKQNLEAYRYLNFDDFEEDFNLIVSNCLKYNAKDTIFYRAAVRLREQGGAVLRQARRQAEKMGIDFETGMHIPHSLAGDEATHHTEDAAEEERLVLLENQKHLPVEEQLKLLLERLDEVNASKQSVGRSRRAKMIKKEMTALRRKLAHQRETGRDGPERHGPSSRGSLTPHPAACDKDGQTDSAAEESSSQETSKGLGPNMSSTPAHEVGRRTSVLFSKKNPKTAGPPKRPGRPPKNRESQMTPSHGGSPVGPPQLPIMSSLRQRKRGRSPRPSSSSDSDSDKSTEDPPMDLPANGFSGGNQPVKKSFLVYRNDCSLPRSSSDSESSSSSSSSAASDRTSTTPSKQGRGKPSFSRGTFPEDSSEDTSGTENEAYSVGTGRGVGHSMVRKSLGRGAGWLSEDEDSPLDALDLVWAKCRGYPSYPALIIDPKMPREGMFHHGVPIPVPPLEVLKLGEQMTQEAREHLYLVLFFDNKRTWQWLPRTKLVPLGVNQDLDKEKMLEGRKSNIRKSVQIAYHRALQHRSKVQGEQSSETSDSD
Kind of assay: Displacement of biotinylated JQ1 analog from recombinant His-tagged BRPF1 (unknown origin) incubated for 10 mins by TR-FRET assay. An outline of the steps: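 Bromodomain, then biotinylated ligand, each added with 10 min incubation. Anti-His europium (0.2 nM) plus streptavidin-APC followed for 40 min. 10-point titrations in duplicate, at least 2 independent runs.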

Assay [3] concerns the target T3, Bromodomain-containing protein 9 (Homo sapiens, UniProt Q9H8M2).
T3 sequence (Q9H8M2 whole entry): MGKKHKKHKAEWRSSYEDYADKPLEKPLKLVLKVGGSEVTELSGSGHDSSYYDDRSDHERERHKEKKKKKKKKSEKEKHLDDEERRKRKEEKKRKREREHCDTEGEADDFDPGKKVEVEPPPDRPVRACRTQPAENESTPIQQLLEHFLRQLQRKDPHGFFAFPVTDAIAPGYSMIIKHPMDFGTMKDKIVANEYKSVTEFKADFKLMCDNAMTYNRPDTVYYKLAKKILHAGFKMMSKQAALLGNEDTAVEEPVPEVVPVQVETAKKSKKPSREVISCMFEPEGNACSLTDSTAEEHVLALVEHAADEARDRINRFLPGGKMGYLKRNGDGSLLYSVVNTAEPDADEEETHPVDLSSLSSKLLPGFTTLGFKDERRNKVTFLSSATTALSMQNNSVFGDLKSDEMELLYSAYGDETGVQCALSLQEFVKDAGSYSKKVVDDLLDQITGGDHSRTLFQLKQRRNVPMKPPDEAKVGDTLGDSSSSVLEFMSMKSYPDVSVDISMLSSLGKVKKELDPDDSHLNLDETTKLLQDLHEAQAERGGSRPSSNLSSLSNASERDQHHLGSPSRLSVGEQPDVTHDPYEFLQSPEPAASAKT
Kind of assay: Displacement of biotinylated JQ1 analog from recombinant His-tagged BRD9 (unknown origin) incubated for 10 mins by TR-FRET assay.

The target in assay [4] is T4, Transcription initiation factor TFIID subunit 1 (Homo sapiens, UniProt P21675). Description: Inhibition of recombinant His-tagged TAF1 isoform-1 (unknown origin) using biotinylated ligand incubated for 10 mins by TR-FRET assay.
T4 sequence (P21675 whole entry, canonical isoform): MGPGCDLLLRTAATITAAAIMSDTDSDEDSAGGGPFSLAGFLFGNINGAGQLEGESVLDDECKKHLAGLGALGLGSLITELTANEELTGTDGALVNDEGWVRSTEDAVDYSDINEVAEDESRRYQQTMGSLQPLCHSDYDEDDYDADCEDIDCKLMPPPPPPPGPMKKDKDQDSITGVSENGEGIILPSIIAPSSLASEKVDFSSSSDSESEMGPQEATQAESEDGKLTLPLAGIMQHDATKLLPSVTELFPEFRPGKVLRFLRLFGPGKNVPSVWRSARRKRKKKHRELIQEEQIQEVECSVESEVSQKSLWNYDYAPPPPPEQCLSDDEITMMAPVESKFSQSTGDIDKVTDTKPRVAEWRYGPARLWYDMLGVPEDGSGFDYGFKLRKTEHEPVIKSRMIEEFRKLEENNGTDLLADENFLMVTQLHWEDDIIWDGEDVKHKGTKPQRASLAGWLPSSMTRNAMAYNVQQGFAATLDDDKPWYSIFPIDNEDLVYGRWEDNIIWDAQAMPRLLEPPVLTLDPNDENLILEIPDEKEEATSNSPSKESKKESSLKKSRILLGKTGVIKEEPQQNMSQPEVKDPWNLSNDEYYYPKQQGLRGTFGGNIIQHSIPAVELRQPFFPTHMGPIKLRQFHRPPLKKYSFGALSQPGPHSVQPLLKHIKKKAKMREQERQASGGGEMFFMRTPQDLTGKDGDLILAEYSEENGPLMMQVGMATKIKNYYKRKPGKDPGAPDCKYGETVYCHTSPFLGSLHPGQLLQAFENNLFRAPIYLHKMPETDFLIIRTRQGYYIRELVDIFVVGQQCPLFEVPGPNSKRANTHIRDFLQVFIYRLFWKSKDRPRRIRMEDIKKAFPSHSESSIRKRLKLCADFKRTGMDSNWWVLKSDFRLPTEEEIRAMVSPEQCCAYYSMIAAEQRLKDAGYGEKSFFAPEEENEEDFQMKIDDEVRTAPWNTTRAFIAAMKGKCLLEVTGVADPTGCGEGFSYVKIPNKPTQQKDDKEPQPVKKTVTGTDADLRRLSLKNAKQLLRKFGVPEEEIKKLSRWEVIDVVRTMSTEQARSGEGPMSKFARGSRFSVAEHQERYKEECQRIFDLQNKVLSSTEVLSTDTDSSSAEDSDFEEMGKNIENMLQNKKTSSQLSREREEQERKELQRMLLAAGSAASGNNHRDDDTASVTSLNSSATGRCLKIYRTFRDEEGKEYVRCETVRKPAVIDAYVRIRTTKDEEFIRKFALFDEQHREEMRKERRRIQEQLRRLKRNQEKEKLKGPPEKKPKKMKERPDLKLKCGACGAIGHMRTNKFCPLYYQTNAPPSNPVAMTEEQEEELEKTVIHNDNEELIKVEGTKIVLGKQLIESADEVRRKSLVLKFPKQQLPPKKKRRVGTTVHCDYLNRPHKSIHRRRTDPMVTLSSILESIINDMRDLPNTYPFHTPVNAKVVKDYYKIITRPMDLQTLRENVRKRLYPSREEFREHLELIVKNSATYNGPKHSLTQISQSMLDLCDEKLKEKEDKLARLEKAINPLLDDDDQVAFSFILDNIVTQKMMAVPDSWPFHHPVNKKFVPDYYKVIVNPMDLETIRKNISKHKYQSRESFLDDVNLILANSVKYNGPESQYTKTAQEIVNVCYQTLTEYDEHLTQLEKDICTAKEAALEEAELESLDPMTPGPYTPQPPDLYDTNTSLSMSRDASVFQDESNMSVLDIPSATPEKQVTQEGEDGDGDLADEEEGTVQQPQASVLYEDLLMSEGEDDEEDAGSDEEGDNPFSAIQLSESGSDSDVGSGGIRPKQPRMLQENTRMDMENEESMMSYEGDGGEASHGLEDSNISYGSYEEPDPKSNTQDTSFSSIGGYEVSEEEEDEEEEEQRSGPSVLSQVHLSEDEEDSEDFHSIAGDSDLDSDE
Assay [5] addresses T4, Transcription initiation factor TFIID subunit 1. Kind of assay: Inhibition of recombinant His-tagged TAF1 isoform-2 (unknown origin) using biotinylated ligand incubated for 10 mins by TR-FRET assay.
The target in assay [6] is Chromatin remodeling regulator CECR2 (Homo sapiens, UniProt Q9BXF3). Description: Inhibition of recombinant His-tagged CECR2 (unknown origin) using biotinylated ligand incubated for 10 mins by TR-FRET assay.

Sequence of CREB-binding protein (Q92793 whole entry): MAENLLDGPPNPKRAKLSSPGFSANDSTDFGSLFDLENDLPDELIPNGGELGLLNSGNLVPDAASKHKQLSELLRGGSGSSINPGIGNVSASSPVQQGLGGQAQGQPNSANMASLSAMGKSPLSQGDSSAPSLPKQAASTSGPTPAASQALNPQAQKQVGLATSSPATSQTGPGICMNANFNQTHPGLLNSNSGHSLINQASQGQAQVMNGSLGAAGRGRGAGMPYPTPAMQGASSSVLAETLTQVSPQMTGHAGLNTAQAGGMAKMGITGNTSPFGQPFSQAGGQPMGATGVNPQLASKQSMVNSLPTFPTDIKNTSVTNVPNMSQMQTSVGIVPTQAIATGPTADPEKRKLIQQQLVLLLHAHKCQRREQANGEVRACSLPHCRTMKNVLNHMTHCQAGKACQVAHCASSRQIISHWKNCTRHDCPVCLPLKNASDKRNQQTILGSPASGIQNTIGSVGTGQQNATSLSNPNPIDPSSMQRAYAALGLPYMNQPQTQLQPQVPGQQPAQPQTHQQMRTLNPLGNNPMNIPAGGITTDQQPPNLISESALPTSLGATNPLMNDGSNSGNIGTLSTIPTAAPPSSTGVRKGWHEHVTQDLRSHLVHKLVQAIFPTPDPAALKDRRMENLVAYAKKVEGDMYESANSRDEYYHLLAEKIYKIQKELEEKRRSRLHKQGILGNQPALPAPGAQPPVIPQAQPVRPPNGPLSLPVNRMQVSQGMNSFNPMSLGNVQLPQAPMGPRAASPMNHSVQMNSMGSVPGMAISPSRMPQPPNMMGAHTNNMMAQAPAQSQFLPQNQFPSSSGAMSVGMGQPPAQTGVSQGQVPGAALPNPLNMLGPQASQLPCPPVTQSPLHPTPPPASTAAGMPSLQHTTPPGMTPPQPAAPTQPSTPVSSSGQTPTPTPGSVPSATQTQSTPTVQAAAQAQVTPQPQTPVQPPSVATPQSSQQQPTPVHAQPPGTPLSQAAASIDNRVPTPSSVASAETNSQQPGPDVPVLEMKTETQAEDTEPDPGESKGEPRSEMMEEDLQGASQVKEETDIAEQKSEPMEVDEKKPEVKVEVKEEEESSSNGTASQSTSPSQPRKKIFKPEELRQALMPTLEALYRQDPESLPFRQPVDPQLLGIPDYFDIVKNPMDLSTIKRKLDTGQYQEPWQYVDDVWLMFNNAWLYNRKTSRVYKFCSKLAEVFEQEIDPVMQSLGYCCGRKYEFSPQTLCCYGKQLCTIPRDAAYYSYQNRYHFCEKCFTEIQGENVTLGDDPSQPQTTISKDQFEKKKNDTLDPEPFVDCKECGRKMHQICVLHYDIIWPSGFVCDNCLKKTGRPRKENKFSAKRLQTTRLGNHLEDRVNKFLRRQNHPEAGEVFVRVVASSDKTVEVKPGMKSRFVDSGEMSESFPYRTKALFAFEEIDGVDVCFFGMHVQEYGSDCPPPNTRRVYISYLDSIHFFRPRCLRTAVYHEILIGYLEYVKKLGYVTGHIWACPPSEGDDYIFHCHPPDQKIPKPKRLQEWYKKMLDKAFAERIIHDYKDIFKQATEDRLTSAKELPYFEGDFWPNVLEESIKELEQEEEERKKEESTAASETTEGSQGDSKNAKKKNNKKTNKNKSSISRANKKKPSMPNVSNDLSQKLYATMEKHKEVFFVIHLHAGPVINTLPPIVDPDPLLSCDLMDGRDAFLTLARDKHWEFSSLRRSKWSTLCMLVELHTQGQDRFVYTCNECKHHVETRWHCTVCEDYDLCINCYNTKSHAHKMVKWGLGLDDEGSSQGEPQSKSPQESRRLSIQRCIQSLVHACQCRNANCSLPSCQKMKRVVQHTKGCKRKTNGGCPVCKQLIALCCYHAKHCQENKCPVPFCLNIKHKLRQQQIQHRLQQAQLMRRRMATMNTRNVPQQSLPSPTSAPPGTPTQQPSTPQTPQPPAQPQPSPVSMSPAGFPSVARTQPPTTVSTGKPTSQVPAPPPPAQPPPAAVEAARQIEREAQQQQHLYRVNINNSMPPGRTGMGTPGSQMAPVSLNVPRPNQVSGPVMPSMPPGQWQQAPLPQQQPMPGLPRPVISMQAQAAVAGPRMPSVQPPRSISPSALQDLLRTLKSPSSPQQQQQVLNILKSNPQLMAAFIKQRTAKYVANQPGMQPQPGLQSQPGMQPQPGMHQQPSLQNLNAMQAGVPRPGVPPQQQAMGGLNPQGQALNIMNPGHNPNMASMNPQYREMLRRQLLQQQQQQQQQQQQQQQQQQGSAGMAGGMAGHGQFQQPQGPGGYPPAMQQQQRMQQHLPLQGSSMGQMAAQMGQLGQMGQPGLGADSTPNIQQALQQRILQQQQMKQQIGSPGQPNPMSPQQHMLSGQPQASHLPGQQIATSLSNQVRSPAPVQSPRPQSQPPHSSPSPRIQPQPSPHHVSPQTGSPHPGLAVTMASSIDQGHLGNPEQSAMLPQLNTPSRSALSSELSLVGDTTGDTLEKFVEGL

Turning to `Cn1ccc2cc[nH]c2c1=O`, the IC50 in assay [1] was 18.4 µM; in assay [2], 7.5 µM; at CREB-binding protein it was 11.8 µM; at Peregrin, 53.8 µM; in assay [3] it was 13.7 µM; in assay [4] it was 38.9 µM. The IC50 in assay [5] stood at 23.7 µM; in assay [6] it was 42.8 µM.

Take `C/C=C/Cn1cc(-c2cccc(C(=O)N(C)C)c2)c2cc[nH]c2c1=O`: the IC50 at Peregrin is over 20 µM.

As to `C=CCCn1cc(-c2cccc(C(=O)N(C)C)c2)c2cc[nH]c2c1=O`, the IC50 at Peregrin was over 20 µM.
